In BindingDB's records for doi:10.1021/acs.jmedchem.8b01327 (2019):

Molecular target: Mu-type opioid receptor (Rattus norvegicus, UniProt P33535)
Experiment: Displacement of [3H]DAMGO from mu opioid receptor in rat brain membranes incubated for 45 mins by liquid scintillation counting method
In short: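 Rat brain membranes (cerebella removed; 0.3–0.5 mg protein) in 50 mM Tris-HCl, pH 7.4, were incubated 45 min at 35 °C with 1 nM [3H]DAMGO (MOR) or 0.5 nM [3H][Ile5,6]deltorphin II (DOR) plus varied test concentrations. Nonspecific binding was set with 10 μM naloxone. Samples were GF/C filtered, washed and scintillation counted. Ki was obtained by Cheng–Prusoff; duplicates, 3–4 experiments.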

Sequence of Mu-type opioid receptor (P33535 whole entry): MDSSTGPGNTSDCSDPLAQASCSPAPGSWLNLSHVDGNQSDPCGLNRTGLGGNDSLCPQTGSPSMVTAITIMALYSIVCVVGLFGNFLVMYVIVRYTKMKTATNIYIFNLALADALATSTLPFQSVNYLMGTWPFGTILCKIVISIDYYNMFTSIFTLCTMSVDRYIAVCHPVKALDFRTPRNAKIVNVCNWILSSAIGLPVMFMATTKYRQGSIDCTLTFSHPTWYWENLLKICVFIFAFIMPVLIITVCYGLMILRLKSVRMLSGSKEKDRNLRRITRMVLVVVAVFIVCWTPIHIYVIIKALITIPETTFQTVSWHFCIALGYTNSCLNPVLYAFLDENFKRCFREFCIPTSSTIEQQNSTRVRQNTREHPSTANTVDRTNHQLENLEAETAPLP

CO[C@@]12CC[C@@H](N[C@@H](CC(N)=O)C(=O)O)[C@@H]3Oc4c(O)ccc5c4[C@@]31CCN(C)[C@@H]2C5
Ki: 1.3 nM
